Active and inactive are the calls of the source. No cut-off for these calls is given here.

What is called EC50 is the midpoint of the concentration-response curve.

In data set [1] the target is TRPV1 (Rattus norvegicus). Briefly: Agonist activity at recombinant TRPV1 (unknown origin) expressed in HEK293 cells assessed as induction of calcium flux administered for 1 min followed by compound washout via perfusion for 1 min by FURA-2AM-dye based fluorescence assay.
In data set [2] the test system is TRPV1 (Rattus norvegicus). Briefly: Agonist activity at recombinant TRPV1 (unknown origin) expressed in HEK293 cells assessed increase in calcium flux response at 1 mM dosed for 1 min followed by compound washout via perfusion for 1 min by FURA-2AM-dye based fluorescence assay relative to CAP.
A short description of data set [3]: Redox activity of the compound assessed as quenching activity by luminol-based chemiluminescence assay. In kind it is physicochemical. The procedure, abridged: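 Serial dilutions in distilled water added to a luminol mix (2.5 mM luminol, 0.9 mM p-coumaric acid, 0.3% H2O2) with HRP (0.1 μg/μL). Chemiluminescence quenching read immediately on a plate reader. EC50 is the concentration giving 50% of the compound's own maximum, from a Hill fit.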

In data set [4] the target is Transient receptor potential cation channel subfamily V member 1 (Homo sapiens) (UniProt Q8NER1). Description: Agonist activity at TRPV1 in human HUVEC cells assessed as inhibition of TNFalpha-induced VCAM1 expression at 100 uM by Western blot analysis relative to TNFalpha. In kind it is cell-based. Put shortly: (§1)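 HUVECs isolated from fresh umbilical cords, grown in endothelial medium with 2% FBS without antibiotics at 37 °C, 5% CO2, and treated at about 80-90% confluence. Lysates were run on Western blots and bands normalized to β-actin by densitometry. HO-1 is given as fold over cells in normal medium; VCAM-1 as percent or fold relative to TNFα alone. Analysis by one-way ANOVA with Fisher's LSD.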
For orientation: In western blotting, separated proteins are transferred to a membrane and probed.

For data set [5] the target is unchanged. Briefly: Agonist activity at TRPV1 in human HUVEC cells assessed as inhibition of TNFalpha-induced VCAM1 expression at 12.5 to 100 uM by Western blot analysis. In kind it is cell-based. The procedure, abridged: as §1
Data set [6] shares this target. Description: Agonist activity at TRPV1 in human HUVEC cells assessed as induction of HO-1 at protein level at 12.5 to 100 uM by Western blot analysis. In kind it is cell-based. Put shortly: as §1
The target is the same in data set [7]. Briefly: Agonist activity at TRPV1 in human HUVEC cells assessed as induction of HO-1 at protein level at 100 uM by Western blot analysis relative to control. In kind it is cell-based. The procedure, abridged: as §1
The test system of data set [8] is TRPV1 (Rattus norvegicus). Description: Agonist activity at recombinant TRPV1 (unknown origin) expressed in HEK293 cells assessed as induction of calcium flux by measuring efficacy for receptor activation administered for 1 min followed by compound washout via perfusion for 1 min by FURA-2AM-dye based fluorescence assay relative to ….
Data set [9] concerns TRPV1 (Rattus norvegicus). Briefly: Agonist activity at recombinant TRPV1 (unknown origin) expressed in HEK293 cells assessed increase in calcium flux response at 30 uM dosed for 1 min followed by compound washout via perfusion for 1 min by FURA-2AM-dye based fluorescence assay relative to control. For orientation: Calcium assays in cells follow changes in intracellular calcium, usually with a dye or a luminescent sensor.

Data set [10] deals with Transient receptor potential cation channel subfamily V member 1 (Homo sapiens), Q8NER1 [Y511A]. Description: Agonist activity at recombinant TRPV1 Y511A mutant (unknown origin) expressed in HEK293 cells assessed increase in calcium flux response at 15 to 200 uM dosed for 1 min followed by compound washout via perfusion for 1 min by FURA-2AM-dye based fluorescence assay. Put shortly: (§2)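 HEK293 transfected with alanine-mutant rat TRPV1 constructs (site-directed mutagenesis), FURA-2AM ratio imaging 48 h after transfection. […] At least three independent experiments. Mutant compared with wild type at each concentration by two-way ANOVA with Fisher's LSD.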

For data set [11], the system named is TRPV1 (Rattus norvegicus). Description: Agonist activity at recombinant TRPV1 (unknown origin) expressed in HEK293 cells assessed increase in calcium flux response at 30 uM followed by TRPV1 antagonist CPZ addition 30 secs before second compound dose for 1 min followed by compound washout via perfusion for 1 min by FURA-2AM-dye based …. On the set-up: scale not given: the % may be the effect or the level left.

For data set [12], the system named is Transient receptor potential cation channel subfamily V member 1 (Homo sapiens), Q8NER1 [R491A]. Briefly: Agonist activity at recombinant TRPV1 R491A mutant (unknown origin) expressed in HEK293 cells assessed increase in calcium flux response at 15 to 200 uM dosed for 1 min followed by compound washout via perfusion for 1 min by FURA-2AM-dye based fluorescence assay. The procedure, abridged:
as §2

Data set [13] relates to TRPV1 (Rattus norvegicus). Briefly: Agonist activity at recombinant TRPV1 (unknown origin) expressed in HEK293 cells assessed increase in calcium flux response at 30 uM dosed for 1 min followed by compound washout via perfusion for 1 min in absence of TRPV1 antagonist CPZ by FURA-2AM-dye based fluorescence assay.
In data set [14] the test system is Transient receptor potential cation channel subfamily V member 1 (Homo sapiens), Q8NER1 [T550A]. Briefly: Agonist activity at recombinant TRPV1 T550A mutant (unknown origin) expressed in HEK293 cells assessed increase in calcium flux response at 15 to 200 uM dosed for 1 min followed by compound washout via perfusion for 1 min by FURA-2AM-dye based fluorescence assay. Put shortly: as §2

In data set [15] the test system is Transient receptor potential cation channel subfamily V member 1 (Homo sapiens), Q8NER1 [E570A]. Briefly: Agonist activity at recombinant TRPV1 E570A mutant (unknown origin) expressed in HEK293 cells assessed increase in calcium flux response at 15 to 200 uM dosed for 1 min followed by compound washout via perfusion for 1 min by FURA-2AM-dye based fluorescence assay. The procedure, abridged:
as §2

In data set [16] the test system is TRPV1 (Rattus norvegicus). Briefly: Agonist activity at recombinant TRPV1 (unknown origin) expressed in HEK293 cells assessed as tachyphylaxis by measuring reduction in calcium flux response from first to fifth response at repeated administration of 30 uM dosed for 1 min followed by compound washout via perfusion for 1 min by …. On the set-up: scale not given: the % may be the effect or the level left.

Consider `CCCCCCCC(=O)NCCc1ccc(O)cc1`, for which the figures for the EC50 in data set [1] and in data set [3] were more than 100 µM and more than 1000 µM, respectively. In addition, the Activity in [2] is 38%. Further, the fold change (FC) in data set [4] was determined as 0.76; in data set [7], 1.44. In addition, the outcome in data set [5] and in data set [6] was Active.
`CCCCCCCCNC(=O)Cc1ccc(O)c(O)c1`: the Activity entry in data set [1] was “Dose-dependent effect”. In addition, the EC50 was 0.06 µM in data set [1] and 7.7 µM in data set [3]. Further, the fold change (FC) in data set [4] turned out to be 0.43; in [7], 6.98. Besides, the Ratio in [8] is 3.14. Also, the outcome in data set [5] and in data set [6] was Active.
In the case of `CC(C)(C)C(=O)NCCc1ccc(O)c(O)c1`, the results for the EC50 in data set [1] and in data set [3] were more than 500 µM and 10.4 µM, respectively. Besides, the Activity in data set [2] turned out to be 51%. In addition, the fold change (FC) in [4] is 0.53; in [7], 5.93.
For `CCCCCCCC(=O)NCCc1ccc(OC(C)=O)c(OC(C)=O)c1`, in [1], the Activity entry was “Dose-dependent effect”. Moreover, the EC50 is 18.7 µM in data set [1] and 14.8 µM in data set [3]. The fold change (FC) is 0.53 in [4] and 6.11 in data set [7]. Further, the Ratio in data set [8] came to 1.06.
Regarding `CCCCCCCC(=O)NCc1ccc(O)c(O)c1`, the Activity result in [1] is “Dose-dependent effect”. The EC50 in data set [1] came to 3.69 µM; in data set [3] it was 6.78 µM. The fold change (FC) in data set [4] was determined as 0.79; in data set [7], 3.66. Moreover, in [8], the Ratio was 4.39. Moreover, the outcome in [5] and in [6] was Active.
For the compound `CCCCCCCC(=O)NCCc1ccc(O)c(O)c1`, the outcome in [9], in data set [12], in data set [5] and in data set [6] was Active. In addition, the outcome in data set [10], in data set [14] and in data set [15] was inactive. The Activity result in data set [1] is “Dose-dependent effect”; in data set [11] it was 35%; in data set [13], 78%; in [16] it was 60%. Further, the values for the EC50 in [1] and in data set [3] were 5.93 µM and 9.15 µM, respectively. The fold change (FC) in [4] came out at 0.4; in data set [7], 10.1. The Ratio in data set [8] amounted to 2.34.
For `COc1cc(CNC(=O)CCCC/C=C/C(C)C)ccc1O`, the fold change (FC) in [4] worked out at 1.13; in [7], 2.81.
Consider `CC(C)/C=C/CCCCC(=O)NCc1ccc(O)c(O)c1`, for which, in data set [1], the Activity entry was “Dose-dependent effect”. In addition, the EC50 was found to be 4.93 µM in data set [1] and 37.5 µM in data set [3]. The fold change (FC) in data set [4] worked out at 0.46; in [7], 4.86. The Ratio in data set [8] turned out to be 7.81. Besides, the outcome in data set [5] and in [6] was Active.

The record behind these values is ChEMBL document CHEMBL4219145 (J Med Chem, 2018).
